Screening data from PubChem.
In the library only some 2.3% were active in any assay of this set; here they are far more common.
NPY Y2 blocker: blocks the human neuropeptide Y Y2 receptor; NPY-Y2 expressing cells, antagonist mode; inhibition, % at 2.7 µM; actives 0.99% (n = 140,000); in the data active means inhibition above about 17%;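 further: 0% = vehicle with agonist challenge and 100% = reference antagonist with challenge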
TbHK1 inh: blocks Trypanosoma brucei hexokinase 1 activity; actives 0.11% (n = 220,000); inhibition, % at 10 µM; recombinant TbHK1, G6PDH-coupled NADH A340;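 active means inhibition of 50% or more in the single-dose primary screen; inactive means inhibition below 50%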
NPY2 pot ag: human NPY-Y2 potentiation or agonism, primary screen. P49146. cells expressing NPY-Y2, potentiator/agonist read-out. activation, % at 3.6 µM. actives 0.45% (n = 220,000). AID 1359; in the data active means activation above about 27%;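 further: cells stimulated with NPY near EC25 plus isoproterenol at EC100; 0% = vehicle plus submaximal agonist and 100% = vehicle plus saturating agonist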
NPY1 pot ag: potentiators or agonists of human neuropeptide Y receptor Y1; NPY-Y1 expressing cells, potentiator/agonist activation; AID 1304; activation, % at 3.6 µM; actives 0.37% (n = 220,000); in the data active means activation above about 33%, passing the limit was not always enough;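 further: cells stimulated with NPY at EC10 then isoproterenol at EC100; 0% = low agonist plus stimulus and 100% = saturating agonist plus stimulus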
Target sequence (P25929 whole entry, looked up): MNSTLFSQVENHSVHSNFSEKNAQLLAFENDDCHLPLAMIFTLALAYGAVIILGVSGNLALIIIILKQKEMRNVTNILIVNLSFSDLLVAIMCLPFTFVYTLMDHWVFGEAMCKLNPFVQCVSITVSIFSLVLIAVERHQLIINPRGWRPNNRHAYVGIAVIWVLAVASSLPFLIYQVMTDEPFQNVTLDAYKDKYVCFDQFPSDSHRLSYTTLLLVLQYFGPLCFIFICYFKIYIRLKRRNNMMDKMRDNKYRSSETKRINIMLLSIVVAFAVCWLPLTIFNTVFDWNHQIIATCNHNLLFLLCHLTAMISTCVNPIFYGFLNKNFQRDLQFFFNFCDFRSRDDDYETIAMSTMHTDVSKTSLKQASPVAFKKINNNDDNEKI
NPY-Y1 antag: antagonists of human neuropeptide Y receptor Y1; P25929; HEK293-CNG Y1 cells, membrane potential fluorescence; NPY at EC95, then isoproterenol; inhibition, % at 3.6 µM; actives 1% (n = 200,000);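 active means inhibition above the campaign mean inhibition of all tested compounds plus 3 SD, cut at about 20% in these data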;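 further: 0% = DMSO wells given NPY plus isoproterenol and 100% = isoproterenol alone without NPY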
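Assay system: HEK293 Y1/CNG channel cell line; Doses: single compound dose of 3.6 µM, 0.4% DMSO; Timing: dye 3 h, compound 60 min room temperature, stimulation 45 min; Technique: Membrane-potential fluorescent dye readout; Measure: % inhibition of NPY effect.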
Calpain2 inh: calpain II (pig) inhibition; purified calpain II, fluorogenic peptide substrate, 30 min; inhibition, % at 16 µM; actives 0.37% (n = 220,000); AID 1236;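 active means inhibition above about 50%, limit read from the data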
NPY-Y1 confirm: human NPY-Y1 potentiation or agonism, confirmation; activation, % at 3.6 µM; shares compounds with NPY1 pot ag; cell-based NPY-Y1 potentiator/agonist assay; AID 1546; actives 20% (n = 280); in the data active means activation above about 45%;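 further: cells challenged with NPY at its EC10 plus isoproterenol stimulus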
NPY-Y2 counter: potentiates or activates NPY-Y2, counter-screen for NPY-Y1 hits. actives 20% (n = 280). AID 1649. activation, % at 3.6 µM. HEK293-CNG cells, membrane-potential fluorescence (FLIPR), 1536-well. shares compounds with NPY1 pot ag; in the data active means activation above about 33%
NPY-Y1 ag: counter-screen for NPY-Y1 potentiators: agonists of human NPY-Y1 | shares compounds with NPY1 pot ag | HEK293 Y1-CNGC, membrane potential fluorescence, agonist mode | activation, % at 3.6 µM | actives 50% (n = 280) | AID 1697;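 active means percent activation above the mean of DMSO-only control wells plus 3 SD of those wells, cut at about 18% in these data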;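 further: cells challenged with isoproterenol plus Ro 20-1724 with no NPY in test wells; Y1 agonism lowers isoproterenol-driven cAMP and reduces probe fluorescence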
NPY-Y2 agonist: activates human NPY-Y2, counter-screen for NPY-Y1 hits; actives 67% (n = 280); HEK293 Y2-CNGC, membrane potential fluorescence, agonist mode; activation, % at 3.6 µM; shares compounds with NPY1 pot ag;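 active means activation above the solvent-only control wells' mean plus 3 SD, cut at about 11% in these data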;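 further: 0% = DMSO with isoproterenol and 100% = 40 nM NPY maximal response; agonism lowers cAMP so well fluorescence drops in active wells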
CNGC inh 2: counter-screen for NPY-Y1 potentiators or agonists: CNG channel inhibitors | shares compounds with NPY1 pot ag | AID 1704 | HEK293-CNG parental, isoproterenol cAMP, membrane potential fluorescence | actives 42% (n = 280) | inhibition, % at 3.6 µM;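 active means inhibition above the mean of stimulated solvent-only control wells plus 3 SD, cut at about 22% in these data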;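 further: 0% = isoproterenol-stimulated DMSO wells and 100% = unstimulated DMSO wells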
The depositor's hits bear a star; . = no result given.

SMILES | NPY Y2 blocker | TbHK1 inh | NPY2 pot ag | NPY1 pot ag | NPY-Y1 antag | Calpain2 inh | NPY-Y1 confirm | NPY-Y2 counter | NPY-Y1 ag | NPY-Y2 agonist | CNGC inh 2
O=C(OC(C(=O)NCc1ccco1)c1ccc(Cl)cc1)c1cccs1 (configuration not stated) | . | 8 | 9 | 25 | . | 7 | . | . | . | . | .
O=C1OCCC1Sc1nc2ccccc2s1 (configuration not stated) | 8 | -1 | -12 | -28 | 16 | 12 | . | . | . | . | .
CC1CCN(C2=C(NS(=O)(=O)c3ccc(Cl)cc3)C(=O)c3ccccc3C2=O)CC1 | -11 | -5 | 19 | 44* | -17 | -14 | 99* | 80* | 65* | 57* | 77*
COc1ccccc1CNC(=O)CSc1ccccc1 | . | 0 | -9 | 17 | -5 | -41 | . | . | . | . | .
Cc1cccc(CCNC(=O)C2CCCN(S(=O)(=O)c3cnc[nH]3)C2)c1 (configuration not stated) | 0 | 6 | -14 | 2 | -7 | -7 | . | . | . | . | .
COc1ccc(/C=C(/NC(=O)c2cccc([N+](=O)[O-])c2)C(=O)O)cc1 | . | -5 | 3 | -3 | 1 | -34 | . | . | . | . | .
O=C(CSCSCC(=O)Nc1ccc2c(c1)OCO2)Nc1ccc2c(c1)OCO2 | 3 | 2 | 12 | 46* | -2 | 19 | 4 | 0 | 5 | -4 | 0
Cc1ccc(Nc2c(-c3ccc(N(C)C)cc3)nc3ncccn23)cc1 | . | -17 | 12 | 49 | . | -26 | . | . | . | . | .
Cc1ccc(Cn2nnc3c(=O)n(CC(=O)OCc4ccccc4)cnc32)cc1 | 5 | 7 | 28 | 49* | -8 | -4 | 14 | 6 | 18* | 11* | 30*
CC(=O)c1ccccc1OCC(O)CN1CCN(CCN2C(=O)c3cccc4cccc(c34)C2=O)CC1 (configuration not stated) | . | -21 | 19 | 36* | -7 | 25 | 30 | 27 | 10 | 20* | 15
COc1ccc(-n2nc3ccc(NS(C)(=O)=O)cc3n2)cc1Cl | 0 | -12 | 20 | 42* | 3 | -409 | 43 | 8 | 46* | 16* | 17
CC(C)Cc1nc(N2CCN(C(=O)C(C)C)CC2)c(C#N)c2c1CCC2 | 10 | 1 | -9 | 31* | 7 | -114 | -22 | -8 | -26 | -7 | -9
Cc1nc(C)c(-c2csc(Nc3cccnc3)n2)s1 | -7 | -1 | 26 | 40* | -16 | -15 | 51* | 41* | 53* | 52* | 41*
O=C(Nc1ccc(F)cc1)C1C2CCC3C(CCC21)C3(Cl)Cl (configuration not stated) | . | -7 | 8 | 52* | . | -31 | 17 | 10 | 0 | -1 | 20
CC(C)(CO)NCc1ccccc1OCC(=O)Nc1ccccc1 | 2 | 4 | 8 | 8 | 3 | 17 | . | . | . | . | .
Cc1ccc2nc(SC(C)C(=O)N3CCOCC3)[nH]c2c1 (configuration not stated) | . | -3 | 3 | 4 | 3 | -11 | . | . | . | . | .
COc1cccc(NC(=O)C(Sc2nnc(-c3ccncc3)n2-c2ccc(Cl)cc2)c2ccccc2)c1 (configuration not stated) | 2 | -14 | 23 | 52* | -6 | -7 | 60* | 54* | 63* | 40* | 60*
O=C(O)c1ccccc1C(=O)N1CCN(c2cccc(Cl)c2)CC1 | 5 | 0 | 1 | -14 | 4 | 14 | . | . | . | . | .
Cc1cccc(N(C(=O)Nc2ccc(Cl)cc2)C2=NCC(C)S2)n1 (configuration not stated) | . | -3 | -7 | 37* | -3 | -27 | 2 | 0 | 3 | 12* | 8
